Molecular target: Methionine--tRNA ligase, mitochondrial (Homo sapiens) (UniProt Q96GW9)
Assay: human mtMetRS tRNA charging inhibition – biochemical, radioactivity, round 1, selectivity assay for T. brucei MetRS inhibitor project, late-stage follow-up (AID 743061);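 note: 0% = DMSO with full reaction and 100% = DMSO wells lacking tRNA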
Details: recombinant human mtMetRS, [3H]Met tRNA charging, at 10 µM, stronger effect = higher value
Method in brief: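 System: human mitochondrial MetRS enzyme / Buffer or medium: pH 8.0 reaction buffer containing 2.5 mM ATP / Probe or stimulus: 240 nM [3H]methionine with bulk E. coli tRNA acceptor / Doses: 10 and 1 µM / Times: 15 min compound–enzyme preincubation, then 1 h reaction at room temperature / Detection: scintillation counts of TCA-precipitated charged tRNA on filters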

Row | Compound | inhibition [%]
1 | O=C(CSc1nnc2c(n1)[nH]c1ccc(Br)cc12)NCc1ccccc1 | 21.6
2 | CC(=O)c1cn(CC(=O)Nc2cccc(C(F)(F)F)c2)c2ccccc12 | -0.68
3 | O=C1CC(N(CCc2ccccc2)C(=S)Nc2ccccc2)C(=O)N1c1ccc(Br)cc1 (stereo not given) | 25.6
4 | COCCc1nc2ccc(C(=O)NCCc3nc4ccc(OC)cc4[nH]3)cc2o1 | 0.45
5 | O=C(NCc1nc2ccccc2[nH]1)C1=C[C@@H](C2CC2)C[C@@H](OCc2ccc(CO)cc2)O1 | 5.87
6 | CCN(CC)C(=O)C(=O)c1cn(CC(=O)Nc2ccccc2OC)c2ccccc12 | -1.19
7 | CC(CC(=O)Nc1cccc(Br)c1)=NNC(=O)c1ccc(O)cc1O | 4.55
8 | O=C(NCc1nc2ccccc2[nH]1)C1=C[C@@H](c2ccc3c(c2)OCO3)C[C@@H](OCCCCO)O1 | -0.58
9 | O=C(CC=NOCc1ccc([N+](=O)[O-])cc1)Nc1ccc(Cl)cc1 | 1.47
10 | COc1ccc(CNC(=O)CSc2nnc3c(n2)[nH]c2ccc(F)cc23)cc1 | -12
11 | O=C(CN1CCSC1=NCc1ccccc1)c1ccc(Cl)c(Cl)c1 | -25.5
12 | CCN(CC)C(=O)C(=O)c1cn(CC(=O)Nc2cccc(OC)c2)c2ccccc12 | 17.3
13 | O=C(CC(=O)Nc1cccc(Cl)c1)NN=Cc1ccccc1 | 9.82
14 | O=C(C[C@H]1C(=O)N(Cc2ccccc2)C[C@@H]1c1ccc(Br)cc1)Nc1ccc(Br)cc1 | -8.54
15 | Cc1cccc(C(=O)NCCc2nc3ccccc3n2CCOc2ccccc2)c1 | 4.57
16 | O=C(NCc1nc2ccccc2[nH]1)C1=C[C@H](c2ccc3c(c2)OCO3)C[C@H](OCCCCO)O1 | 10.2
17 | O=C(Cn1cnc2ccccc21)Nc1cccc([N+](=O)[O-])c1 | -2.2
18 | COc1ccc(CCN(C(=S)Nc2ccccc2)C2CC(=O)N(c3ccc(Cl)cc3)C2=O)cc1 (stereo not given) | 61.9

Row | Compound | inhibition [%]
19 | O=C(NNC(=O)c1ccc(-n2cncn2)c([N+](=O)[O-])c1)c1ccc(Cl)cc1 | -21.4
20 | O=C(CC=NOCc1ccc([N+](=O)[O-])cc1)Nc1ccc(Br)cc1 | -6.71
21 | O=C(NCc1nc2ccccc2[nH]1)C1=C[C@H](c2ccccc2)C[C@H](OCc2ccc(CO)cc2)O1 | 12.7
22 | O=C(N/C(=C\c1cccnc1)c1nc2ccccc2[nH]1)c1cccc(Br)c1 | 4.89
23 | CCN(CC)C(=O)C(=O)c1cn(CC(=O)N(CC)c2ccccc2)c2ccccc12 | 9.56
24 | O=C(CCC(=O)Nc1cccc([N+](=O)[O-])c1)NN=Cc1cccs1 | -14.1
25 | Cn1c(CCNC(=O)c2ccc(Cl)cc2)nc2ccccc21 | 12.5
26 | O=C(NCCc1nc2ccccc2[nH]1)c1c(F)cccc1F | 0.73
27 | O=C(NNC(=O)c1cc(-c2ccc(Cl)c(Cl)c2)nc2ccccc12)Nc1ccccc1 | -11.2
28 | CCN(CC)C(=O)C(=O)c1cn(CC(=O)N2CCCc3ccccc32)c2ccccc12 | -1.92
29 | Cc1cccc2[nH]c(C3CCCN(C(=O)c4cccc5cccnc45)C3)nc12 (stereo not given) | 2.39
30 | CCCCn1c(CCNC(=O)c2ccc(F)cc2)nc2ccccc21 | 5.87
31 | O=C(NCc1nc2ccccc2[nH]1)C1=C[C@@H](c2ccccc2)C[C@@H](OCc2ccc(CO)cc2)O1 | 15.8
32 | CC(C)(C)[C@H]1C=C(C(=O)NCc2nc3ccccc3[nH]2)O[C@@H](OCc2ccc(CO)cc2)C1 | 10.3
33 | O=C(NCCc1nc2ccccc2[nH]1)c1ccc(Cl)c(Cl)c1 | 27.7
34 | COc1ccc2[nH]c3nc(SCC(=O)Nc4ccc5c(c4)OCO5)nnc3c2c1 | 24.5
35 | COc1ccccc1NC(=O)Cn1cc(C(=O)C(=O)N2CCOCC2)c2ccccc21 | -8.03
